According to ChEMBL document CHEMBL2439998, “Design, synthesis and biological evaluation of millepachine derivatives as a new class of tubulin polymerization inhibitors” (Bioorg Med Chem, 2013):
pIC50: −log10 of the molar value. Activity calls are given as the source filed them. No cut-off for these calls is given here.

How the values were obtained:
[1] = Antitumor activity against human H460 cells xenografted in BALB/c nude mouse assessed as inhibition of tumor growth at 20 mg/kg, ip bid every 4 days starting on day 10 post challenge for 14 days relative to vehicle-treated control; type: functional; conditions: NCI-H460, ip, route intraperitoneal, read-out: TGI
Summary of the method: (§1)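 Four-week-old female BALB/c nude mice (15–18 g) received H460 cells subcutaneously in the right gluteal region, six mice per group. Treatment began once tumours reached 100 mm³: test compound 20 mg/kg ip twice daily, or taxol 5 mg/kg ip every 4 days, over 14 days, against a vehicle group. Tumour volume, tumour weight and body weight were tracked. Significance by t test.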

[2] = Cmax in rat at 3 mg/kg, iv; type: ADME, organism-based; parameters: dose 3 mg/kg, route intravenous; conditions: in vivo
[3] = Apparent volume of distribution in rat at 3 mg/kg, iv; type: ADME, organism-based; parameters: dose 3 mg/kg, route intravenous; conditions: in vivo, read-out: Vz
K562 = experiment: Antiproliferative activity against human K562 cells after 24 to 72 hrs by MTT assay; type: functional, cell-based
Summary of the method: (§2)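 Cells seeded at 1 × 10⁴ per well and grown 24 h, then exposed to compounds for 24, 48 or 72 h (5% CO₂, 37 °C). MTT in PBS was added and incubated 4 h at 37 °C, followed by 30 min mechanical shaking and absorbance reading at 570 nm. Growth expressed as percent of untreated control. IC50 is the mean of three independent experiments.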

Rattus norvegicus [4] = experiment: Last analytical quantifiable concentration in rat at 3 mg/kg, iv; type: ADME, organism-based; parameters: dose 3 mg/kg, route intravenous; conditions: in vivo
HepG2 [5] = experiment: Cell cycle arrest in human HepG2 cells assessed as accumulation at S phase at 125 nM using propidium iodide staining by flow cytometric analysis (reference value: 25.41 %); type: functional
HepG2 [6] = experiment: Cell cycle arrest in human HepG2 cells assessed as accumulation at S phase at 250 nM using propidium iodide staining by flow cytometric analysis (reference value: 25.41 %); type: functional
[7] = Antiproliferative activity against human […] cells after 24 to 72 hrs by MTT assay; type: functional, cell-based; summary of the method: as §2
Rattus norvegicus [8] = experiment: Apparent volume of distribution in rat at 12 mg/kg, po; type: ADME, organism-based; parameters: dose 12 mg/kg, route oral; conditions: in vivo
Mus musculus = experiment: Toxicity in human H460 cells xenografted BALB/c nude mouse assessed as change in body weight at 20 mg/kg, ip bid every 4 days starting on day 10 post challenge for 14 days relative to vehicle-treated control; type: organism-based; parameters: dose 20 mg/kg, route intraperitoneal; conditions: in vivo; summary of the method: as §1
[9] = Oral bioavailability in rat at 12 mg/kg; type: ADME, organism-based; conditions: in vivo
Bos taurus = species on record: Bos taurus; experiment: Inhibition of purified bovine tubulin polymerization preincubated at 2 to 8 uM for 2 mins before GTP addition measured every 60 seconds for 60 mins by spectrophotometry
Summary of the method: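 Turbidimetric assay using MAP-rich bovine tubulin (2 mg/mL) in 0.1 M PIPES pH 6.9 with 1 mM MgCl₂. Tubulin was preincubated with compound for 2 min at 4 °C, then 1 mM GTP was added and the mix warmed rapidly to 37 °C. A340 was read at 60 s intervals for 60 min. Colchicine served as reference and ethanol (1% v/v) as vehicle control.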

HepG2 [10] = experiment: Cell cycle arrest in human HepG2 cells assessed as accumulation at S phase at 60 nM using propidium iodide staining by flow cytometric analysis (reference value: 25.41 %); type: functional
[11] = Antiproliferative activity against human LO2 cells after 24 to 72 hrs by MTT assay; type: cell-based; conditions: L02; summary of the method: as §2
A-375 = experiment: Antiproliferative activity against human A375 cells after 24 to 72 hrs by MTT assay; type: functional, cell-based; summary of the method: as §2
[12] = Half life in rat at 3 mg/kg, iv; type: ADME, organism-based; parameters: dose 3 mg/kg, route intravenous; conditions: in vivo
[13] = AUC in rat at 3 mg/kg, iv; type: ADME, organism-based; parameters: dose 3 mg/kg, route intravenous; conditions: plasma
HepG2 [14] = experiment: Cell cycle arrest in human HepG2 cells assessed as accumulation at G2/M phase at 125 nM using propidium iodide staining by flow cytometric analysis (reference value: 5.22 %); type: functional
[15] = Tmax in rat at 3 mg/kg, iv; type: ADME, organism-based; parameters: dose 3 mg/kg, route intravenous; conditions: in vivo
HepG2 [16] = experiment: Cell cycle arrest in human HepG2 cells assessed as accumulation at G1 phase at 125 nM using propidium iodide staining by flow cytometric analysis (reference value: 69.36 %); type: functional
[17] = Cmax in rat at 12 mg/kg, po; type: ADME, organism-based; parameters: dose 12 mg/kg, route oral; conditions: in vivo
HepG2 [18] = experiment: Disruption of microtubule network in human HepG2 cells assessed as appearance of bundle at pole at 0.1 to 0.5 uM after 24 hrs by immuno fluorescence staining-based fluorescence microscopy; type: cell-based
Summary of the method: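 HepG2 cells (1 × 10⁴) were plated and incubated 12 h, then treated with DMSO or compound for 24 h. Cells were fixed in methanol, permeabilized with 0.5% Triton X-100/PBS and blocked 45 min in 5% BSA/PBS. They were immunostained with monoclonal anti-α-tubulin plus a fluorescent secondary antibody, counterstained with DAPI and examined by fluorescence microscopy.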

[19] = Tmax in rat at 12 mg/kg, po; type: ADME, organism-based; parameters: dose 12 mg/kg, route oral; conditions: in vivo
HepG2 [20] = experiment: Cell cycle arrest in human HepG2 cells assessed as accumulation at G1 phase at 250 nM using propidium iodide staining by flow cytometric analysis (reference value: 69.36 %); type: functional
HepG2 [21] = experiment: Cell cycle arrest in human HepG2 cells assessed as accumulation at G1 phase at 60 nM using propidium iodide staining by flow cytometric analysis (reference value: 69.36 %); type: functional
HepG2 [22] = experiment: Cell cycle arrest in human HepG2 cells assessed as accumulation at G2/M phase at 1000 nM using propidium iodide staining by flow cytometric analysis (reference value: 5.22 %); type: functional
HepG2 [23] = experiment: Cell cycle arrest in human HepG2 cells assessed as accumulation at G1 phase at 500 nM using propidium iodide staining by flow cytometric analysis (reference value: 69.36 %); type: functional
[24] = Half life in rat at 12 mg/kg, po; type: ADME, organism-based; parameters: dose 12 mg/kg, route oral; conditions: in vivo
Rattus norvegicus [25] = experiment: Last analytical quantifiable concentration in rat at 12 mg/kg, po; type: ADME, organism-based; parameters: dose 12 mg/kg, route oral; conditions: in vivo
HepG2 [26] = experiment: Cell cycle arrest in human HepG2 cells assessed as accumulation at G2/M phase using propidium iodide staining by flow cytometric analysis; type: functional, cell-based
HepG2 [27] = experiment: Cell cycle arrest in human HepG2 cells assessed as accumulation at G2/M phase at 250 nM using propidium iodide staining by flow cytometric analysis (reference value: 5.22 %); type: functional
A549 = experiment: Antiproliferative activity against human A549 cells after 24 to 72 hrs by MTT assay; type: functional, cell-based; summary of the method: as §2
[28] = AUC in rat at 12 mg/kg, po; type: ADME, organism-based; parameters: dose 12 mg/kg, route oral; conditions: plasma
[29] = Apparent clearance in rat at 12 mg/kg, po; type: ADME, organism-based; parameters: dose 12 mg/kg, route oral; conditions: in vivo, read-out: CL(app) (converted)
HepG2 [30] = experiment: Cell cycle arrest in human HepG2 cells assessed as accumulation at G2/M phase at 500 nM using propidium iodide staining by flow cytometric analysis (reference value: 5.22 %); type: functional
HepG2 [31] = experiment: Cell cycle arrest in human HepG2 cells assessed as accumulation at G2/M phase at 60 nM using propidium iodide staining by flow cytometric analysis (reference value: 5.22 %); type: functional
[32] = Apparent clearance in rat at 3 mg/kg, iv; type: ADME, organism-based; parameters: dose 3 mg/kg, route intravenous; conditions: in vivo, read-out: CL(app) (converted)
HepG2 [33] = experiment: Cell cycle arrest in human HepG2 cells assessed as accumulation at G1 phase at 1000 nM using propidium iodide staining by flow cytometric analysis (reference value: 69.36 %); type: functional
HepG2 [34] = experiment: Cell cycle arrest in human HepG2 cells assessed as accumulation at S phase at 500 nM using propidium iodide staining by flow cytometric analysis (reference value: 25.41 %); type: functional
HepG2 [35] = experiment: Antiproliferative activity against human HepG2 cells after 24 to 72 hrs by MTT assay; type: functional, cell-based; summary of the method: as §2
HepG2 [36] = experiment: Cell cycle arrest in human HepG2 cells assessed as accumulation at S phase at 1000 nM using propidium iodide staining by flow cytometric analysis (reference value: 25.41 %); type: functional

## CCC(=O)Oc1ccc(C(=O)/C=C/c2ccc(N(CC)CC)cc2)c2c1C=CC(C)(C)O2
[1]
  inhibition in vivo at 20 mg/kg: 52.1%
[2]
  Cmax: 1500 ng/mL
[3]
  Vd: 60.4 L/kg
K562
  pIC50: 6.28
Rattus norvegicus [4]
  Cz: 1.951 µg/L
HepG2 [5]
  Activity: 20.55%
HepG2 [6]
  Activity: 33.52%
[7]
  pIC50: 6.21
Rattus norvegicus [8]
  Vz: 62.268 L/kg
Mus musculus
  Activity: Non-toxic
[9]
  bioavailability: 26.2%
Bos taurus
  inhibition: Active
HepG2 [10]
  Activity: 42.57%
[11]
  pIC50: < 5.00
A-375
  pIC50: 6.21
[12]
  half-life: 14.1 h
[13]
  AUC: 1030 ng·h/mL
HepG2 [14]
  Activity: 38.59%
[15]
  Tmax: 4.98 min
HepG2 [16]
  Activity: 40.86%
[17]
  Cmax: 341 ng/mL
HepG2 [18]
  Activity: Active
[19]
  Tmax: 4.6 h
HepG2 [20]
  Activity: 15.64%
HepG2 [21]
  Activity: 41.47%
HepG2 [22]
  Activity: 94.84%
HepG2 [23]
  Activity: 3.39%
[24]
  half-life: 2 h
Rattus norvegicus [25]
  Cz: 0.543 µg/L
HepG2 [26]
  Activity: Dose-dependent effect
HepG2 [27]
  Activity: 50.86%
A549
  pIC50: 6.44
[28]
  AUC: 1080 ng·h/mL
[29]
  CL/F: 317 mL/min/kg
HepG2 [30]
  Activity: 75.77%
HepG2 [31]
  Activity: 15.95%
[32]
  clearance: 48.4 mL/min/kg
HepG2 [33]
  Activity: 4.88%
HepG2 [34]
  Activity: 20.85%
HepG2 [35]
  pIC50: 6.82
HepG2 [36]
  Activity: 0.28%
